Reference: publication PMC10552104 (ACS Omega, 2023)

Tests used:
Type in all cases: cell-based
[1] = system: HepG2 hepatocellular carcinoma cells; test: MTT cytotoxicity assay, HepG2; settings: Homo sapiens, HepG2, 24 h, read-out: IC50 HepG2
Method in brief: (§1)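 IC50 values in μM, reported as mean ± S.D. from the table footnote; the same footnote covers the three cancer lines and the normal CHO–K1 line. The full series of test compounds was screened on each line.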

[2] = system: DU145 prostate cancer cell line; test: MTT cytotoxicity assay, DU145; settings: Homo sapiens, DU-145, 24 h, read-out: IC50 DU145
Method in brief: as §1

[3] = system: B16 melanoma cancer cell line; test: MTT cytotoxicity assay, B16; settings: Mus musculus, B16, 24 h, read-out: IC50 B16
Method in brief: as §1

Row | SMILES | IC50 [1] [µM] | IC50 [2] [µM] | IC50 [3] [µM]
1 | c1ccc(C(c2c[nH]c3ccccc23)c2c[nH]c3ccccc23)cc1 [1a, 3,3′-(Phenylmethylene)bis(1H-indole)] | 4.62 ± 0.03 | 5.24 ± 0.67 | 9.88 ± 1.19
2 | COc1ccc2[nH]cc(C(c3ccc(C)cc3)c3c[nH]c4ccc(OC)cc34)c2c1 [1c, 3,3′-(p-Tolylmethylene)bis(5-methoxy-1H-indole)] | 5.47 ± 0.56 | 2.02 ± 0.74 | 36 ± 1.09
3 | COc1ccc(C(c2c[nH]c3ccc(C#N)cc23)c2c[nH]c3ccc(C#N)cc23)cc1 [1g, 3,3′-((4-Methoxyphenyl)methylene)bis(1H-indole-5-carbonitrile)] | 6.33 ± 1.8 | 8.13 ± 0.77 | 9.82 ± 0.52
4 | COc1ccc(C(c2c(-c3ccccc3)[nH]c3ccccc23)c2c(-c3ccccc3)[nH]c3ccccc23)cc1OC [1i, 3,3′-((3,4-Dimethoxyphenyl)methylene)bis(2-phenyl-1H-indole)] | 7.43 ± 1.6 | 10.3 ± 0.87 | 15.9 ± 0.25
5 | O=[N+]([O-])c1ccc(C(c2c[nH]c3ccccc23)c2c[nH]c3ccccc23)cc1 [1k, 3,3′((4-Nitrophenyl)methylene)bis(1H-indole)] | 5.28 ± 0.24 | 1.09 ± 0.92 | 29.2 ± 2.38
6 | c1ccc2c(C(c3c[nH]c4ccccc34)c3c[nH]c4ccccc34)cccc2c1 [1m, 3,3′-(Naphthalen-1-ylmethylene)bis(1H-indole)] | 7.54 ± 1.19 | 8.18 ± 0.74 | 9.49 ± 1.97
7 | c1ccc2c(C(c3c[nH]c4ccccc34)c3c[nH]c4ccccc34)c3ccccc3cc2c1 [1n, 3,3′-(Anthracen-9-ylmethylene)bis(1H-indole)] | 11.9 ± 0.1 | 6.87 ± 1.06 | 13.6 ± 0.92
8 | c1coc(C(c2c[nH]c3ccccc23)c2c[nH]c3ccccc23)c1 [1o, 3,3′-(Furan-2-ylmethylene)bis(1H-indole)] | 5.87 ± 0.3 | 60.8 ± 1.24 | 16.1 ± 0.79
9 | Brc1ccc2[nH]cc(C(c3ccco3)c3c[nH]c4ccc(Br)cc34)c2c1 [1p, 3,3′-(Furan-2-ylmethylene)bis(5-bromo-1H-indole)] | 11.4 ± 1.37 | 19.4 ± 0.88 | 19.7 ± 0.87
10 | c1ccc(-c2[nH]c3ccccc3c2C(c2ccco2)c2c(-c3ccccc3)[nH]c3ccccc23)cc1 [1q, 3,3′-(Furan-2-ylmethylene)bis(2-phenyl-1H-indole)] | 5 ± 0.01 | 39.5 ± 1.02 | 23.5 ± 7
11 | Cc1[nH]c2ccccc2c1C(c1cccs1)c1c(C)[nH]c2ccccc12 [1r, 3,3′-(Thiophen-2-ylmethylene)bis(2-methyl-1H-indole)] | 5.82 ± 0.5 | 21.2 ± 2.01 | 15.7 ± 2.1
12 | COc1cc(C(c2c[nH]c3ccccc23)c2c[nH]c3ccccc23)cc(OC)c1O [1s, 4-(Di(1H-indol-3-yl)methyl)-2,6-dimethoxyphenol] | 7.01 ± 0.53 | 22.6 ± 0.98 | 7.02 ± 0.32
13 | COc1ccc(C(c2c[nH]c3ccccc23)c2c[nH]c3ccccc23)cc1OC [1t, 3,3′-((3,4-Dimethoxyphenyl)methylene)bis(1H-indole)] | 8.12 ± 0.87 | 12.2 ± 0.96 | 8.14 ± 1.45
14 | COc1cccc2c1C(=O)c1c(O)c3c(c(O)c1C2=O)C[C@@](O)(C(=O)CO)C[C@@H]3O[C@H]1C[C@H](N)[C@H](O)[C@H](C)O1 [doxorubicin, reference compound] | 0.6 ± 0.12 | 0.7 ± 0.13 | 0.8 ± 0.12
